Test results published in ChEMBL document CHEMBL3868592, “Analogues of Marine Guanidine Alkaloids Are in Vitro Effective against Trypanosoma cruzi and Selectively Eliminate Leishmania (L.) infantum Intracellular Amastigotes” (J Nat Prod, 2016).
The source made the active and inactive calls. The calls are words filed in the database; no cut-off is given here.

Experiments:
Trypanosoma cruzi [1] = assay: Antitrypanosomal activity against Trypanosoma cruzi Y trypomastigote forms infected in monkey LLC-MK2 cells assessed as reduction in parasite viability after 24 hrs by resazurin assay; format: functional, cell-based; details: LLC-MK2, 24 h
Method in brief: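 Y-strain trypomastigotes from LLC-MK2 cultures seeded at 1×10^6/well in RPMI-1640. Compounds up to 150 μM, 24 h at 37 °C, 5% CO2. Viability by resazurin (0.011% in PBS), read at 570 nm against drug-free and cell-free wells; 0.5% DMSO control. IC50 by sigmoidal dose-response curve fitting.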

[2] = Cytotoxicity against mouse NCTC-929 cells assessed as decrease in cell viability after 48 hrs by MTT assay; format: toxicity
Method in brief: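 NCTC clone 929 murine cells seeded at 6×10^4/well. Compound up to 150 μM for 48 h at 37 °C, 5% CO2. Viability read by MTT. CC50 from sigmoidal dose-response; mean of at least two independent experiments.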

Leishmania infantum [3] = assay: Antileishmanial activity against Leishmania infantum MHOM/BR/1972/LD promastigote forms […] assessed as reduction in parasite viability after 48 hrs by MTT assay; format: functional
Method in brief: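 Late-growth-phase promastigotes (passage 5) seeded at 1×10^6/well in M-199. Compounds dissolved in DMSO, tested up to 100 μM, 48 h at 24 °C. Viability by MTT, OD 570 nm, against drug-free (100%) and cell-free blank wells; 0.5% DMSO control. IC50 from sigmoidal dose-response curves; ≥2 independent assays.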

[4] = Selectivity index, ratio of CC50 for mouse NCTC-929 cells to IC50 for Leishmania infantum MHOM/BR/1972/LD amastigote forms infected in BALB/c mouse macrophages; format: functional
[5] = Selectivity index, ratio of CC50 for mouse NCTC-929 cells to IC50 for Trypanosoma cruzi Y trypomastigote form infected in monkey LLC-MK2 cells; format: functional
Trypanosoma cruzi [6] = assay: Potency index, ratio of benznidazole IC50 to compound IC50 for Trypanosoma cruzi Y trypomastigote forms infected in monkey LLC-MK2 cells; format: functional
Leishmania infantum [7] = assay: Antileishmanial activity against Leishmania infantum MHOM/BR/1972/LD amastigote forms infected in BALB/c mouse peritoneal macrophages assessed as reduction in parasite viability after 120 hrs by giemsa staining based light microscopy; format: functional
Method in brief: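 BALB/c peritoneal macrophages seeded at 1×10^5/well for 24 h, then infected with hamster spleen-derived amastigotes (1:10 macrophage:amastigote, 24 h, 37 °C, 5% CO2). Compound exposure for 120 h, highest 100 μM. Cells MeOH-fixed and Giemsa-stained; infected macrophages counted out of 400 cells. IC50 from sigmoidal dose-response; at least two independent assays.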

Leishmania infantum [8] = assay: Induction of ROS generation in Leishmania infantum MHOM/BR/1972/LD promastigote form at 34 uM incubated for […] by H2DCF-DA probe based fluorimetric assay relative to untreated control; format: functional
Method in brief: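 Promastigotes (2×10^6/well) washed in HBSS and exposed to compound for 60 min. H2DCFDA (5 μM) then added for 15 min. Fluorescence read at ex 485/em 520 nm. Sodium azide 10 mM as positive control; background, DMSO, untreated and cell-free controls included. Triplicates.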

Splenocyte = assay: Antiinflammatory activity in splenocytes (unknown origin) assessed as decrease in MCP1 release at 15 uM after 48 hrs by flow cytometric analysis; format: functional, cell-based
Leishmania infantum [9] = assay: Induction of plasma membrane permeability in Leishmania infantum MHOM/BR/1972/LD promastigote form assessed as increase in fluorescence intensity at 34 uM measured every 20 mins for 60 mins by SYTOX green dye based fluorimetric assay relative to control; format: functional
Method in brief: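 Late-growth-phase promastigotes (passage 7) washed in PBS, seeded at 2×10^6/well and loaded with 1 μM SYTOX Green for 15 min at 24 °C. Compound added; fluorescence (ex 485/em 520 nm) read every 20 min over 60 min. 0.1% Triton X-100 defined maximal permeabilization. Background, DMSO, untreated and cell-free controls included. Triplicates.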

Leishmania infantum [10] = assay: Induction of mitochondrial membrane potential loss in Leishmania infantum MHOM/BR/1972/LD promastigote form at 34 uM incubated for 60 mins by rhodamine-123 dye based fluorimetric assay; format: functional
Method in brief: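 Promastigotes (2×10^6/mL) in HBSS-glucose exposed to compound for 60 min at 25 °C. Rhodamine-123 (0.3 μg/mL) then added, cells washed and resuspended in HBSS-Glc, and fluorescence read at ex 485/em 520 nm. Sodium azide 10 mM as positive control; background, DMSO and untreated controls included. Triplicates.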

Peritoneal macrophage [11] = assay: Antiinflammatory activity in BALB/c mouse peritoneal macrophages co-cultivated with splenocytes assessed as decrease in INF-gamma release at 15 uM after 48 hrs by flow cytometric analysis; format: functional
Method in brief: (§1)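 Peritoneal macrophages from BALB/c mice seeded at 1.5×10^5 cells/well; after 24 h, infected where applicable with L. infantum spleen-derived amastigotes at 1:10 (macrophage:amastigote). After 24 h, cocultured where applicable with splenocytes at 6:1. Compound added for 48 h. Supernatant cytokines quantified with an inflammatory cytometric bead array by flow cytometry. Sham-treated infected macrophages served as reference.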

Peritoneal macrophage [12] = assay: Antiinflammatory activity in BALB/c mouse peritoneal macrophages infected with Leishmania infantum MHOM/BR/1972/LD amastigote form cocultivated with splenocytes assessed as decrease in INF-gamma release at 15 uM after 48 hrs by flow cytometric analysis; format: functional; method in brief: as §1

Row | SMILES | IC50 (Trypanosoma cruzi [1]) [µM] | CC50 at 48 h [2] [µM] | IC50 (Leishmania infantum [3]) [µM] | Ratio CC50/IC50 [4] | Ratio CC50/IC50 [5] | Ratio IC50 (Trypanosoma cruzi [6]) | IC50 (Leishmania infantum [7]) [µM] | Activity (Leishmania infantum [8]) [%] | Activity (Splenocyte) | Activity (Leishmania infantum [9]) [%] | Activity (Leishmania infantum [10]) [%] | Activity (Peritoneal macrophage [11]) | Activity (Peritoneal macrophage [12])
1 | C=CCOC(=O)C1=C(CCCCC[C@@H](C)O[Si](C(C)(C)C)(C(C)(C)C)C(C)(C)C)NC2=[N+]3[C@H](CC[C@@H]13)C[C@H](C)N2.CC(=O)[O-] | 0.9 | 2 | > 100 | 3 | 2 | 17 | 0.8 | – | – | – | – | – | –
2 | CCCCCC(=O)OCCCC[C@H]1C[C@H]2CC[C@H]3C[C@@H](C)[NH+]=C(N1)N23.F[B-](F)(F)F | 22 | > 150 | 109 | – | >7 | – | > 100 | – | – | – | – | – | –
3 | C1CC[C@]2(C[C@H]3CC[C@H]4C[C@@]5(CCCCO5)[NH+]=C(N2)N34)OC1.F[B-](F)(F)F | > 100 | > 150 | > 100 | >19 | – | – | 8 | – | – | – | – | – | –
4 | CCCCCCCCC[C@@H]1C[C@@H]2CC[C@H]3C(C(=O)O)[C@@H](C)N=C(N1)N23.O=C(O)C(F)(F)F (single isomer, unassigned; 15) | 79 | 70 | 57 | 3 | 0.9 | – | 24 | – | – | – | – | – | –
5 | CCCCCCCCCc1cc(CCCO)nc(N)n1 | 8 | 42 | 42 | 8 | 5 | – | 5 | – | – | – | – | – | –
6 | CCCCCCCC(=O)OCCCC[C@H]1C[C@H]2CC[C@H]3C[C@@H](C)[NH+]=C(N1)N23.F[B-](F)(F)F | 8 | 100 | 53 | – | 12 | – | > 100 | – | – | – | – | – | –
7 | CC(C)=CCC/C(C)=C/CNC(=N)N.Cl | 35 | 116 | 9 | 6 | 3 | – | 19 | – | – | – | – | – | –
8 | CCCCCCCCC[C@@H]1C[C@@H]2CC[C@H]3C(C(=O)O)[C@@H](C)N=C(N1)N23 (single isomer, unassigned; 16) | 69 | 60 | 47 | – | 0.9 | – | > 100 | – | – | – | – | – | –
9 | CC(=O)OCCCC[C@H]1C[C@H]2CC[C@H]3C[C@@H](C)[NH+]=C(N1)N23.F[B-](F)(F)F | 88 | > 150 | > 100 | – | >2 | – | > 100 | – | – | – | – | – | –
10 | CCCCCCCCCC(=O)OCCCC[C@H]1C[C@H]2CC[C@H]3C[C@@H](C)[NH+]=C(N1)N23.F[B-](F)(F)F | 4 | 84 | 59 | – | 28 | 4 | > 100 | – | – | – | – | – | –
11 | C[C@@H]1C[C@@H]2CC[C@@H]3C[C@H](CCCCO[Si](C(C)(C)C)(C(C)(C)C)C(C)(C)C)NC(=[NH+]1)N32.F[B-](F)(F)F | 4 | 65 | 7 | 4 | 16 | – | 18 | – | – | – | – | – | –
12 | CCCCCCCCCCCCCCCCOP(=O)([O-])OCC[N+](C)(C)C [MILTEFOSINE] | – | 122 | – | 7 | – | – | 17 | – | – | – | – | – | –
13 | CCCC(=O)OCCCC[C@H]1C[C@H]2CC[C@H]3C[C@@H](C)[NH+]=C(N1)N23.F[B-](F)(F)F | 49 | > 150 | > 100 | – | >2 | – | > 100 | – | – | – | – | – | –
14 | C[C@H](O)CCCCC[C@@H]1C[C@H]2CC[C@H]3C[C@@H](C)NC(=[NH+]1)N23.F[B-](F)(F)F | > 100 | > 150 | > 100 | >3 | – | – | 49 | – | – | – | – | – | –
15 | C[C@@H]1CCC[C@]2(CCN3CC[C@]4(CCC[C@@H](C)O4)NC3=N2)O1 | > 100 | > 150 | > 100 | – | – | – | > 100 | – | – | – | – | – | –
16 | F[B-](F)(F)F.c1ccc([C@@H]2C[C@@H]3CC[C@@H]4C[C@H](c5ccccc5)NC(=[NH+]2)N43)cc1 | 9 | 45 | 34 | 20 | 5 | – | 2 | 60 | Active | 10 | 70 | Active | Active
17 | O=C(Cn1ccnc1[N+](=O)[O-])NCc1ccccc1 [BENZNIDAZOLE] | 16 | > 150 | – | – | >9 | – | – | – | – | – | – | – | –
18 | C[C@@H]1C[C@@H]2CC[C@@H]3C[C@H](CCCCO)NC(=N1)N32 | > 100 | > 150 | > 100 | – | – | – | > 100 | – | – | – | – | – | –
19 | CCCCCCCCCCCC(=O)OCCCC[C@H]1C[C@H]2CC[C@H]3C[C@@H](C)[NH+]=C(N1)N23.F[B-](F)(F)F | 4 | 57 | 48 | – | 19 | 4 | > 100 | – | – | – | – | – | –
